Experimental data pooled from the literature.
Compare with care: the assays were run in different laboratories.
Target: Serine/threonine-protein kinase Nek1 (NEK1, Homo sapiens, UniProt Q96PY6)
Residues used in one study (Q96PY6 1-1258): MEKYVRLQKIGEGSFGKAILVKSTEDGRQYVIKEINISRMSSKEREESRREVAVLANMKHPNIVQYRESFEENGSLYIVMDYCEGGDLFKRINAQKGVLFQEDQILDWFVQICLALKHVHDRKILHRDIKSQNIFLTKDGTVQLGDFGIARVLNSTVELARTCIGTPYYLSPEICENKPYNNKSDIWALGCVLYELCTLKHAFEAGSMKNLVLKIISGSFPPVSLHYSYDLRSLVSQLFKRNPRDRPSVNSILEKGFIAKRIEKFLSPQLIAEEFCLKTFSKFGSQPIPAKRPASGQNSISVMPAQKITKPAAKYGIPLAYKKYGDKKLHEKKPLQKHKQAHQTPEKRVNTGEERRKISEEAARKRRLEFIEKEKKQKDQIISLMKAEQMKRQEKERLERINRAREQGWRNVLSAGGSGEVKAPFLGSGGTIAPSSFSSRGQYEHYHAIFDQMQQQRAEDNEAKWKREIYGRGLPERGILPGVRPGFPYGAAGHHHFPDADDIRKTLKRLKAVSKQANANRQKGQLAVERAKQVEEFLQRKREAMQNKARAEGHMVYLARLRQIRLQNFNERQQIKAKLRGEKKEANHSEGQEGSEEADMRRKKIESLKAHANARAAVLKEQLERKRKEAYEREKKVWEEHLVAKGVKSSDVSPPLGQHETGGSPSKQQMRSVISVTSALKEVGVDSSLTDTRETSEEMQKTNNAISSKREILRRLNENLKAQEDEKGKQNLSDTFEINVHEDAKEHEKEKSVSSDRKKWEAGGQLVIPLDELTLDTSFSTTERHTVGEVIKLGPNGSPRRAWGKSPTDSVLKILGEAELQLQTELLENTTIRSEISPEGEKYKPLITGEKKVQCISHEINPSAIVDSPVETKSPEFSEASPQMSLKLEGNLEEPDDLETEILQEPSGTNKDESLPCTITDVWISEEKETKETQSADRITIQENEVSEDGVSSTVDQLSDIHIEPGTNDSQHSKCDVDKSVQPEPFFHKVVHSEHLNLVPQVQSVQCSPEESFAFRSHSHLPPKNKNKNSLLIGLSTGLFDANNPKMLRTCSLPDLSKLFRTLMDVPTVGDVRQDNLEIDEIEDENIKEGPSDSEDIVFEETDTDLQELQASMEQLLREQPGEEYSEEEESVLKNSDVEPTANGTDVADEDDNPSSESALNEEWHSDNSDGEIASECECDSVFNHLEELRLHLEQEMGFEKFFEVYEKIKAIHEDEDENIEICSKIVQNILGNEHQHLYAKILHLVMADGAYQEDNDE

CN(C)c1ncc(F)c(-c2cnn3ncccc23)n1
remaining binding (binding; 1 µM): 100%

O=C(NS(=O)(=O)c1ccc(NCC2CCOCC2)c([N+](=O)[O-])c1)c1ccc(N2CCN(Cc3ccc(C(F)(F)F)cc3-c3ccc(Cl)cc3)CC2)cc1Oc1cnc2[nH]ccc2c1
remaining binding (cell-free assay; competition with immobilised ligand; 1 µM): 99%

COc1ccnn2ncc(-c3ccnc(N(C)C)n3)c12
remaining binding (binding; 1 µM): 100%

CNC(=O)[C@@H]1CC[C@@H](n2c(-c3ccc4cnccc4c3)nc3ccc(C(=O)NCc4cccc(C(N)=O)c4)cc32)C1
remaining binding (binding; competition with immobilised ligand; 1 µM): 100%

CN(C)c1nccc(-c2cnn3ncccc23)n1
remaining binding (binding; 1 µM): 88%

C[C@@H](c1ccc(-n2cnc3c(N)ncnc32)cc1)N1CCc2nn(C)c(Cc3ccccc3)c2C1=O
remaining binding (binding; competition with immobilised ligand; 0.1 µM): 87%

CNC(=O)Nc1ccc2c(c1)CC[C@@]21OC(=O)N(CC(=O)N(Cc2ccc(F)cc2)[C@@H](C)C(F)(F)F)C1=O
remaining binding (cell-free assay; competition with immobilised ligand; 1 µM): 100%

CC1CCCN1c1nccc(-c2cnn3ncccc23)n1 (stereo not shown)
remaining binding (binding; 1 µM): 100%

O=C(c1ccc(Nc2ncc(Cl)c(-c3cc4ccccc4s3)n2)cc1)N1CCC(N2CCCC2)CC1
remaining binding (binding; competition with immobilised ligand; 1 µM): 27%

O=C(Nc1c[nH]nc1C(=O)NC1CCNCC1)c1cc(F)cc(F)c1
remaining binding (binding; competition with immobilised ligand; 1 µM): 100%

O=C(NCCCN1CCOCC1)c1ccc(Nc2ncc(Cl)c(-c3ccc(Cl)s3)n2)cc1
remaining binding (binding; competition with immobilised ligand; 1 µM): 76%

N[C@H]1CCN(c2nccc(-c3cnn4ncccc34)n2)C1
remaining binding (binding; 1 µM): 97%

Nc1cnc(N2CCc3cc(S(=O)(=O)Nc4c(F)cc(Cl)cc4F)cc(N4CCCC4=O)c32)nc1
remaining binding (binding; competition with immobilised ligand; 1 µM): 46%

CCN1CCN(Cc2ccc(C(=O)Nc3ccc(C)c(Oc4ccc5c(c4)CC(=O)N5)c3)cc2C(F)(F)F)CC1
remaining binding (binding; competition with immobilised ligand; 1 µM): 100%

CN(c1ccnc(CNc2nc(Nc3ccc4c(c3)CC(=O)N4)ncc2C(F)(F)F)n1)S(C)(=O)=O
remaining binding (cell-free assay; competition with immobilised ligand; 1 µM): 51%

COc1cnc(Nc2cccc(S(N)(=O)=O)c2)nc1N1CCN(c2ccccc2)CC1
remaining binding (binding; competition with immobilised ligand; 1 µM): 92%

O=C(NCc1ncc(C(F)(F)F)cc1Cl)c1ccc2c(c1)C1(CCS(=O)(=O)CC1)[C@H](C1CC1)N2S(=O)(=O)c1ccc(F)cc1
remaining binding (cell-free assay; competition with immobilised ligand; 1 µM): 100%

c1cncc(-c2cccc(Nc3nccc(NC4CCCCC4)n3)c2)c1
remaining binding (binding; competition with immobilised ligand; 10 µM): 91%

CN(C)C(=O)Cn1cc(-c2nc([C@@](C)(c3ccc(-c4cnc(N)nc4)cc3)C3CC3)no2)cn1
remaining binding (cell-free assay; competition with immobilised ligand; 1 µM): 100%

O=C(c1ccc(Nc2ncc(Cl)c(-c3ccc(Cl)s3)n2)cc1)N1CCC(N2CCCC2)CC1
remaining binding (binding; competition with immobilised ligand; 1 µM): 23%

C[C@H]1CCN(c2nccc(-c3cnn4ncccc34)n2)C1
remaining binding (binding; 1 µM): 100%

O=C(O)c1cc(-c2ccc(C3CCNCC3)cc2)c2ccc(-c3ccc(C(F)(F)F)cc3)cc2c1
remaining binding (cell-free assay; competition with immobilised ligand; 1 µM): 100%
